Source: ChEMBL document CHEMBL3352791, “Thioaryl naphthylmethanone oxime ether analogs as novel anticancer agents” (J Med Chem, 2014)
Calls of active or inactive are those of the source. The rule behind the calls is not given here.

Columns and labels:
MCF7 [1] = experiment: Antitumor activity against human MCF7 cells xenografted in NIH-3 mouse assessed as increase in TUNEL positive cells at 16 mg/kg, po for 25 days relative to control; assay type: functional
MCF7 [2] = experiment: Antitumor activity against human MCF7 cells xenografted in NIH-3 mouse assessed as reduction in tumor volume at 16 mg/kg, po for 25 days relative to control; assay type: functional; conditions: MCF7, 600 h
MCF7 [3] = experiment: Cell cycle arrest in human […] MCF7 cells assessed as accumulation at S phase at 2.5 uM by propidium iodide staining by FACS analysis (reference value: 24.76%); assay type: functional
[4] = Cytotoxicity against human MCF10A cells after 72 hrs by MTT assay; assay type: ADME, cell-based; conditions: MCF-10A
MCF7 [5] = experiment: Cell cycle arrest in human […] cells assessed as accumulation at G1 phase at 2.5 uM by propidium iodide staining by FACS analysis (reference value: 62.88%); assay type: functional
MDA-MB-231 [6] = experiment: Inhibition of MTA expression in human MDA-MB-231 cells at 1 uM after 24 hrs by qPCR analysis; assay type: functional, cell-based
In short: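 MDA-MB-231 cells treated at 1µM. Transcript levels measured by qPCR with GAPDH as internal control.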

[7] = biological target: RAC-alpha serine/threonine-protein kinase (Homo sapiens) (UniProt P31749); experiment: Inhibition of EGF-induced AKT phosphorylation in human MCF7 cells at 1 uM by ELISA; assay type: cell-based
MDA-MB-231 [8] = experiment: Inhibition of mammosphere formation in human MDA-MB-231 cells at 5 to 20 uM after 8 days; assay type: functional, cell-based
In short: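 Single cells were plated in ultralow-attachment plates at 100,000 viable cells/ml for primary culture and 5,000 cells/ml for passages. Spheres formed over 7–10 days in serum-free MEBM containing compound, with salinomycin as comparator. Primary spheres were trypsin-dissociated for serial passage. Sphere number was counted manually and verified by two independent observers blinded to treatment.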

MDA-MB-231 [9] = experiment: Induction of apoptosis in human […] cells assessed as caspase 3 activation at 2.5 to 7.5 uM by Caspase-Glo assay; assay type: functional, cell-based
In short: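 Caspase-8, -9 and -3 activities measured with Caspase-Glo 8, 9 and 3 kits; mean ± SEM from three independent experiments.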

[10] = biological target: Proto-oncogene tyrosine-protein kinase Src (Homo sapiens) (UniProt P12931); experiment: Inhibition of cSRC (unknown origin) at 10 uM
In short: (§1)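 Cell-free kinase profiling was run as a standard 33P-ATP-based in vitro kinase assay.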

[11] = biological target: Epidermal growth factor receptor (Homo sapiens) (UniProt P00533); experiment: Inhibition of EGFR (unknown origin) at 10 uM
[12] = biological target: cGMP-specific 3',5'-cyclic phosphodiesterase (Canis lupus familiaris) (UniProt O77746); experiment: Inhibition of PDE5 CAT (unknown origin) activity at 1 to 10 uM; conditions: Homo sapiens
In short: (§2)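 Recombinant PDE isoform activity was read by fluorescence polarization. A binding reagent complexes with the nucleotide monophosphate that the phosphodiesterase generates from cAMP/cGMP, and this raises the polarization of the labelled substrate. Reference standards were PDE1A3 10µM IBMX, PDE2A3 1nM BAY 60-7550, PDE3CAT 1µM cilostazol, PDE4CAT rolipram, PDE5CAT 0.1µM sildenafil, PDE7A […], PDE8A1 10µM BRL-50481, PDE9A1 1µM SB 36216 and PDE11A1 dipyridamole.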

MDA-MB-231 [13] = experiment: Inhibition of basal cell migration in human MDA-MB-231 cells assessed as […] at 1 uM after 24 hrs by wound healing assay; assay type: functional, cell-based
MDA-MB-231 [14] = experiment: Inhibition of TGF-betaR1 expression in human MDA-MB-231 cells at 1 uM after 24 hrs by qPCR analysis; assay type: functional, cell-based
In short: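 Gene expression was measured by qPCR in MDA-MB-231 breast cancer cells treated with 1µM compound. GAPDH served as the housekeeping internal control.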

MDA-MB-231 [15] = experiment: Antiinvasion activity in human MDA-MB-231 cells assessed as inhibition of FBS-induced cell invaded to matrigel coated invasion chamber at 1 uM after 24 hrs by Transwell invasion assay; assay type: functional, cell-based
[16] = biological target: Epidermal growth factor receptor (Homo sapiens) (UniProt P00533); experiment: Inhibition of EGF-induced EGFR phosphorylation at Tyr845 in human MDA-MB-231 cells at 1 uM by ELISA; assay type: cell-based
In short: (§3)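 MDA-MB-231 cells pretreated 1 h in serum-free medium, then EGF-stimulated for 15 min and lysed. Equal lysate protein (Bradford) assayed by ELISA kits for p-EGFR (Tyr1068, Tyr845, Tyr1173) and p-HER2. Absorbance read at 450 nm, normalized to total EGFR or HER2.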

MCF7 [17] = experiment: Antitumor activity against human MCF7 cells xenografted in NIH-3 mouse assessed as large area of stroma/deletion of epithelial cells at 16 mg/kg, po for 25 days; assay type: functional, organism-based; parameters: dose 16 mg/kg
[18] = biological target: ETS domain-containing protein Elk-1 (Homo sapiens) (UniProt P19419); experiment: Inhibition of EGF-induced phosphorylated ELK1 in human MDA-MB-231 cells at 1 uM by ELISA; assay type: cell-based
MCF7 [19] = experiment: Induction of apoptosis in human […] cells; assay type: functional, cell-based
[20] = biological target: Epidermal growth factor receptor (Homo sapiens) (UniProt P00533); experiment: Inhibition of EGF-induced EGFR phosphorylation at Tyr1068 in human MCF7 cells at 0.5 uM by ELISA; assay type: cell-based
[21] = tested on: Mast/stem cell growth factor receptor Kit (Homo sapiens), P10721 [D816A]; experiment: Inhibition of cKit D816A mutant (unknown origin) at 10 uM; in short: as §1
[22] = biological target: Epidermal growth factor receptor (Homo sapiens) (UniProt P00533); experiment: Inhibition of EGF-induced EGFR2 phosphorylation in human MDA-MB-231 cells at 1 uM by ELISA; assay type: cell-based; in short: as §3
[23] = biological target: High affinity cAMP-specific and IBMX-insensitive 3',5'-cyclic phosphodiesterase 8A (Homo sapiens) (UniProt O60658); experiment: Inhibition of PDE8A1 (unknown origin) activity at 1 to 10 uM; in short: as §2
[24] = biological target: RAC-alpha serine/threonine-protein kinase (Homo sapiens) (UniProt P31749); experiment: Inhibition of EGF-induced AKT phosphorylation in human MDA-MB-231 cells at 1 uM by ELISA; assay type: cell-based
DLD-1 = experiment: Antitumor activity against human DLD1 cells assessed as reduction in CD133 positive in colon cancer stem cells after 24 hrs by flow cytometry; assay type: functional, cell-based
[25] = biological target: Epidermal growth factor receptor (Homo sapiens) (UniProt P00533); experiment: Inhibition of EGF-induced EGFR phosphorylation at Tyr1173 in human MCF7 cells at 0.1 uM by ELISA; assay type: cell-based
MCF7 [26] = experiment: Inhibition of TGFbeta expression in human MCF7 cells at 5 uM by ELISA; assay type: functional, cell-based
[27] = biological target: Epidermal growth factor receptor (Homo sapiens) (UniProt P00533); experiment: Inhibition of EGF-induced EGFR phosphorylation at Tyr1148 in human MCF7 cells at 1 uM by ELISA; assay type: cell-based
MCF7 [28] = experiment: Cytotoxicity against human […] cells assessed as cell viability at 5 uM by MTT assay in presence of z-IETD-FMK caspase-8 inhibitor; assay type: functional, cell-based
In short: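 Cells seeded 1×10^4/well in DMEM with 10% FBS, adhered overnight, serum-starved 4 h; pre-incubated 2 h with Z-IETD-FMK or Z-LEHD-FMK (10µM each), then 5μM compound for a further 24 h; viability by MTT.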

MCF7 [29] = experiment: Inhibition of VEGF expression in human MCF7 cells at 5 uM by ELISA; assay type: functional, cell-based

Sequence of Epidermal growth factor receptor (Homo sapiens) (P00533 whole entry): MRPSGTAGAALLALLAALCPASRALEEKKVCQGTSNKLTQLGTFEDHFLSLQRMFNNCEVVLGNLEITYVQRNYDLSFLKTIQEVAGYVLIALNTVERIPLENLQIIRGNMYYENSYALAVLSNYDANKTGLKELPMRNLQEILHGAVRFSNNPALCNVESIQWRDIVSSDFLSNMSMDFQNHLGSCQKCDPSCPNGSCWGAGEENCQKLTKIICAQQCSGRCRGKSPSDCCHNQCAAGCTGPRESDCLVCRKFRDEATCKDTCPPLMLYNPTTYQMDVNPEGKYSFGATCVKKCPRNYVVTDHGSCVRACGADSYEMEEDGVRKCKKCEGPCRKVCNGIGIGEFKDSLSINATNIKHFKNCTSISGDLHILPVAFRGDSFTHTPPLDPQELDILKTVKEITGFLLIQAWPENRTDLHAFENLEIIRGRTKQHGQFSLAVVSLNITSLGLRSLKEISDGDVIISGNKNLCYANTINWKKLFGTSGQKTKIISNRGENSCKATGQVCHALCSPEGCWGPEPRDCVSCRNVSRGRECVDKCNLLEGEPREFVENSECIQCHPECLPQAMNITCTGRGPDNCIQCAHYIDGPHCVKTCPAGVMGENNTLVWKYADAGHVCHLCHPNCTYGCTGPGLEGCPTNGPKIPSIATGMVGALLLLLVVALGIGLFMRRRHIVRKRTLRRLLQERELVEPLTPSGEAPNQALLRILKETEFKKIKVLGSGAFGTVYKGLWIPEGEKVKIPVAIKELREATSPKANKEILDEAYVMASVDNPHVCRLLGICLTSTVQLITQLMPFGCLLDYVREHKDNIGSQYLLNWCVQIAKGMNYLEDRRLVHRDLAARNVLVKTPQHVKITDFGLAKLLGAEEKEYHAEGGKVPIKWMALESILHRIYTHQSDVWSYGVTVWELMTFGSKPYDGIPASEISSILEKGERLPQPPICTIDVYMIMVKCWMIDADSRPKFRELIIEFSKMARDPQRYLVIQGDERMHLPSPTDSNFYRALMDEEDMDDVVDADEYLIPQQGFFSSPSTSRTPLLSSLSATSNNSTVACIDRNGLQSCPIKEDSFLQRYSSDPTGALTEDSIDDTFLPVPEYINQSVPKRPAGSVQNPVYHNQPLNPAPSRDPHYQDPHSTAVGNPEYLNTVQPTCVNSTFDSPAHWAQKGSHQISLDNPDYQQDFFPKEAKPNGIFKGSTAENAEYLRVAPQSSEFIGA
Sequence of RAC-alpha serine/threonine-protein kinase (Homo sapiens) (P31749 whole entry): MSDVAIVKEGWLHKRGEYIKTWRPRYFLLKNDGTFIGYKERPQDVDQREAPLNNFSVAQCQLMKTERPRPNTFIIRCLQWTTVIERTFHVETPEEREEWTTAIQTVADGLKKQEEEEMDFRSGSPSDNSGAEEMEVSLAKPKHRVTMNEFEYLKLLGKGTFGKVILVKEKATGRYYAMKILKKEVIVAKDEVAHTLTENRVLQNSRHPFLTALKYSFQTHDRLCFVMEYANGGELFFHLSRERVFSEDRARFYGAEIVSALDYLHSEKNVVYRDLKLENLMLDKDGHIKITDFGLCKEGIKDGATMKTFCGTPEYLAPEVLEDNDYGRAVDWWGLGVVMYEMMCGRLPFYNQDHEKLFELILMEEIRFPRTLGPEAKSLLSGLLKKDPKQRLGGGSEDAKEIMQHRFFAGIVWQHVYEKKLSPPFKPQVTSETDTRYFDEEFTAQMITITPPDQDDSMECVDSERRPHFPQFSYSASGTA
Sequence of Mast/stem cell growth factor receptor Kit (Homo sapiens), P10721 [D816A] (P10721 whole entry D816A): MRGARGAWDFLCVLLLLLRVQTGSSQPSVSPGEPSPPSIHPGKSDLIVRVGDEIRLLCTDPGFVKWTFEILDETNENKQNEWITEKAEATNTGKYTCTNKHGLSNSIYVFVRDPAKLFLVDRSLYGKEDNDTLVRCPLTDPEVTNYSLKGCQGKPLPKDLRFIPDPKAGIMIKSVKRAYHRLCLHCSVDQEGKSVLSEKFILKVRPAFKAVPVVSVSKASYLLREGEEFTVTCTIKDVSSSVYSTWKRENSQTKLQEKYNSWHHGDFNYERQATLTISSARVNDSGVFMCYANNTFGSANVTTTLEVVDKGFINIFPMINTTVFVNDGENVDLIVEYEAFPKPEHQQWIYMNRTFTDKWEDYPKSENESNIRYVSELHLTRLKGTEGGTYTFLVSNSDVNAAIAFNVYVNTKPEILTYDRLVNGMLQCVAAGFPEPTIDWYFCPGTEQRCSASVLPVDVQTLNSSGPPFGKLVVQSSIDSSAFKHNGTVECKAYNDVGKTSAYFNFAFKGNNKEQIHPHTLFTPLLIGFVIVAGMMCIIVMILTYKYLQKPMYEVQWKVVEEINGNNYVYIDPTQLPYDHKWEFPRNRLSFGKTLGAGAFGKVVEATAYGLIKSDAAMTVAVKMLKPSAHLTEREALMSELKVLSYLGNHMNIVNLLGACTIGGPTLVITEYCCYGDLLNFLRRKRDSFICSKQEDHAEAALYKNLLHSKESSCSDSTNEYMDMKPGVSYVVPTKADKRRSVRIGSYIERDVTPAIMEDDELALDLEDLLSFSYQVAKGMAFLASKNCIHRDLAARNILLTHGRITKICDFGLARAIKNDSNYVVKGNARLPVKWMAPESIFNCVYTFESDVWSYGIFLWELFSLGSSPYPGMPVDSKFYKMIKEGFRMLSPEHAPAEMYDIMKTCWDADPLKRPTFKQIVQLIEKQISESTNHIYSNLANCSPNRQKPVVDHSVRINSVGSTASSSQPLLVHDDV
Sequence of Proto-oncogene tyrosine-protein kinase Src (Homo sapiens) (P12931 2-536 limits assumed): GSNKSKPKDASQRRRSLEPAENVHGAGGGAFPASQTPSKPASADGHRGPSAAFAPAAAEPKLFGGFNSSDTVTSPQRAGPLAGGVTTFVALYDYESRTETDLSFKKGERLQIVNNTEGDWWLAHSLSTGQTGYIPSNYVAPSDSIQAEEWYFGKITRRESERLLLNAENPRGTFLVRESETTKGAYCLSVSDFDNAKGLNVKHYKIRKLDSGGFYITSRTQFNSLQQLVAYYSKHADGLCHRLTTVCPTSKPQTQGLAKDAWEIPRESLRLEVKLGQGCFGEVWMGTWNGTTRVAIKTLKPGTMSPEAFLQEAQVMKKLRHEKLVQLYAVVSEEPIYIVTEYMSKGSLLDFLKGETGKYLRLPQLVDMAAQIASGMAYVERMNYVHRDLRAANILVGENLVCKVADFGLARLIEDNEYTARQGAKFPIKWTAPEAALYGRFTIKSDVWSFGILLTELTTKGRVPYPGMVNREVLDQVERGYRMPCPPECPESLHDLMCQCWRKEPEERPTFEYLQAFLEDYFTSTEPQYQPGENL
Sequence of High affinity cAMP-specific and IBMX-insensitive 3',5'-cyclic phosphodiesterase 8A (Homo sapiens) (O60658 whole entry): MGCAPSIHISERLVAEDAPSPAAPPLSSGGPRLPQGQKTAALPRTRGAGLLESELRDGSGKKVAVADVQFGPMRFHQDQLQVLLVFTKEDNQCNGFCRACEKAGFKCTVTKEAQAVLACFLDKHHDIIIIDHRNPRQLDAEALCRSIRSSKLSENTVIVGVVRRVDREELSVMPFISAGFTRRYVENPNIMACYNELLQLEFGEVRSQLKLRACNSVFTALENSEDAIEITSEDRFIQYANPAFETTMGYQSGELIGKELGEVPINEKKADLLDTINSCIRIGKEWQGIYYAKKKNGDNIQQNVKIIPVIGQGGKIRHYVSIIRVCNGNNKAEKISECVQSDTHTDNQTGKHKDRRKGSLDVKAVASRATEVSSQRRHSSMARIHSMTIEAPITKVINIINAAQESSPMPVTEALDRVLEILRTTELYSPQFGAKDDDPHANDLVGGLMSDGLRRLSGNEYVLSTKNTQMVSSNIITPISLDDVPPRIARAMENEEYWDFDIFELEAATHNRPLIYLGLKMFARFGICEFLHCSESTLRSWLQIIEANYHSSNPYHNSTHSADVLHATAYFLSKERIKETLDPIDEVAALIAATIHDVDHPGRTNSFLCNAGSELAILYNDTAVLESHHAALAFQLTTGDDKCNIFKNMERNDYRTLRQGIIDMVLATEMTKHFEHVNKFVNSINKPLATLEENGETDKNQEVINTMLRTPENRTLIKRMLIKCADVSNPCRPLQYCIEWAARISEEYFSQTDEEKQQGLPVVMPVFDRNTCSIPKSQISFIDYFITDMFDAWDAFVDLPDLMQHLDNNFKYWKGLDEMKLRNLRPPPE
Sequence of ETS domain-containing protein Elk-1 (Homo sapiens) (P19419 whole entry, the tested form may be a part): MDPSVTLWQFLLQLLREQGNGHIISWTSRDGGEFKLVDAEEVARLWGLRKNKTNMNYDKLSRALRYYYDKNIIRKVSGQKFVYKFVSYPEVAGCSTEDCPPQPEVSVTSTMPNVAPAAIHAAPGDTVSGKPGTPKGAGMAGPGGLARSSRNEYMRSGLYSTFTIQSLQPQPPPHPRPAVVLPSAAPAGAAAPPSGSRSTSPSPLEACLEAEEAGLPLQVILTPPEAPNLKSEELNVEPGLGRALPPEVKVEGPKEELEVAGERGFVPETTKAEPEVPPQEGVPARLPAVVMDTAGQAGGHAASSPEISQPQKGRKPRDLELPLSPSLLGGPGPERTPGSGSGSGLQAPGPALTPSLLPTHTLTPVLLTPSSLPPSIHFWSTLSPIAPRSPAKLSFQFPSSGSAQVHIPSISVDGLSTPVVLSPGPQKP

**Q.** Which Activity (MCF7 [1]) does the source give for `CCN(CC)CCO/N=C(\c1ccc(SC)cc1)c1cccc2ccccc12.O=C(O)C(=O)O` here?
**A.** Its Activity is over 50%.

**Q.** And the inhibition in vivo at 16 mg/kg (MCF7 [2])?
**A.** The inhibition in vivo at 16 mg/kg was 50%.

**Q.** And the Activity (MCF7 [3])?
**A.** Its Activity is 16.82%.

**Q.** And the IC50 [4]?
**A.** The IC50 was 50 µM.

**Q.** And the Activity (MCF7 [5])?
**A.** Its Activity is 70.71%.

**Q.** For `CCN(CC)CCO/N=C(\c1ccc(SC)cc1)c1cccc2ccccc12`, which inhibition (MDA-MB-231 [6]) is on record?
**A.** The inhibition was “Active”.

**Q.** What about the inhibition [7] of the same molecule?
**A.** The inhibition was “Active”.

**Q.** And the inhibition (MDA-MB-231 [8])?
**A.** Its inhibition is “Active”.

**Q.** What about the Activity (MDA-MB-231 [9]) of the same molecule?
**A.** The Activity was “Active”.

**Q.** And the inhibition [10]?
**A.** The inhibition was “inactive”.

**Q.** And the inhibition [11]?
**A.** Its inhibition is “inactive”.

**Q.** And the inhibition [12]?
**A.** The inhibition was “inactive”.

**Q.** What about the inhibition (MDA-MB-231 [13]) of the same molecule?
**A.** Its inhibition is “Active”.

**Q.** What about the inhibition (MDA-MB-231 [14]) of the same molecule?
**A.** The inhibition was “inactive”.

**Q.** And the Activity (MDA-MB-231 [15])?
**A.** The Activity was “Active”.

**Q.** What about the inhibition [16] of the same molecule?
**A.** The inhibition was “Active”.

**Q.** What about the Activity (MCF7 [17]) of the same molecule?
**A.** The Activity was “Active”.

**Q.** What about the inhibition [18] of the same molecule?
**A.** Its inhibition is “Active”.

**Q.** And the Activity (MCF7 [19])?
**A.** Its Activity is “Active”.

**Q.** What about the inhibition [20] of the same molecule?
**A.** The inhibition was “Active”.

**Q.** What about the inhibition [21] of the same molecule?
**A.** The inhibition was “inactive”.

**Q.** And the inhibition [22]?
**A.** The inhibition was “Active”.

**Q.** What about the inhibition [23] of the same molecule?
**A.** The inhibition was “inactive”.

**Q.** And the inhibition [24]?
**A.** The inhibition was “Active”.

**Q.** And the inhibition (DLD-1)?
**A.** The inhibition was “Active”.

**Q.** What about the inhibition [25] of the same molecule?
**A.** Its inhibition is “Active”.

**Q.** And the inhibition (MCF7 [26])?
**A.** The inhibition was “inactive”.

**Q.** And the inhibition [27]?
**A.** The inhibition was “Active”.

**Q.** What about the Activity (MCF7 [28]) of the same molecule?
**A.** The Activity was “inactive”.

**Q.** What about the inhibition (MCF7 [29]) of the same molecule?
**A.** Its inhibition is “inactive”.
